From ChEMBL document CHEMBL1150767, “4-N-, 4-S-, and 4-O-chloroquine analogues: influence of side chain length and quinolyl nitrogen pKa on activity vs chloroquine resistant malaria” (J Med Chem, 2008)

Assays:
Plasmodium falciparum [1] = assay: Antimalarial activity against chloroquine-sensitive Plasmodium falciparum HB3 after 72 hrs by SYBR green assay; assay type: functional, organism-based; details: HB3, 72 h
Procedure, shortened: (§1)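 Sorbitol-synchronized P. falciparum cultures (>95% rings) at 0.5% parasitemia, 1% hematocrit final, exposed to drug dilutions in complete medium 72 h at 37°C; SYBR Green I added, 1 h at 37°C, fluorescence read at 530 nm (490 nm excitation). Each dilution in triplicate; IC50 averaged over at least two separate assays.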

[2] = Binding affinity to mu dimeric heme in aqueous solution at pH 7.5
Procedure, shortened: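 Hemin first converted to μ-oxo dimer in mild alkaline solution, then titrated to pH 7.5 with Hepes buffer. Heme titrated with increasing drug (0 – 50 μM); absorbance at 402 nm recorded after each addition. Solvent-only titration served as control. Ka derived from ΔAbs402 plots by Scatchard analysis.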

Plasmodium falciparum [3] = assay: Drug accumulation in digestive vacuole of chloroquine-sensitive Plasmodium falciparum assessed as vacuolar accumulation ratio at pH 5.6; assay type: ADME, organism-based
Procedure, shortened: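 Calculated, not measured: Henderson–Hasselbach equation with cytosolic pH 7.4 and digestive vacuole pH 5.6 (CQS), using experimental pKa values.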

Plasmodium falciparum [4] = assay: Drug accumulation in digestive vacuole of chloroquine-resistant Plasmodium falciparum assessed as vacuolar accumulation ratio at pH 5.2; assay type: ADME, organism-based
Procedure, shortened: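 Calculated with the Henderson–Hasselbach equation from compound pKa values, taking cytosolic pH 7.4 and DV pH 5.2 for CQR parasites. Experimental pKa came from titrating 10 mM drug in water with 0.1 M NaOH at room temperature, using second-derivative inflection points, three determinations averaged.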

Plasmodium falciparum [5] = assay: Selectivity for chloroquine-resistant Plasmodium falciparum Dd2 over chloroquine-sensitive Plasmodium falciparum HB3 as IC50 ratio by SYBR green assay; assay type: functional
[6] = Inhibition of haemozoin formation at pH 5.2 after 18 hrs; assay type: functional
Procedure, shortened: (§2)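 Cell-free β-hematin formation in 1 mL containing lecithin (2 μg/ml final), hematin (100 μM final), 0.1 M HCl, propionate buffer at stated pH, and drug (0-1000 μM). Triplicates shaken at 37°C for 18 h. Pellets washed with pH 9.0 bicarbonate to remove uncrystallized heme, dried, dissolved in 0.1 M NaOH, and quantified by absorbance at 402 nm against a heme calibration curve.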

Plasmodium falciparum [7] = assay: Antimalarial activity against chloroquine-resistant Plasmodium falciparum Dd2 after 72 hrs by SYBR green assay; assay type: functional, organism-based; details: Dd2, 72 h; procedure, shortened: as §1
[8] = Inhibition of haemozoin formation at pH 5.6 after 18 hrs; assay type: functional; procedure, shortened: as §2
Plasmodium falciparum [9] = assay: Antimalarial activity against chloroquine-sensitive Plasmodium falciparum GCO3 after 72 hrs by SYBR green assay; assay type: functional, organism-based; details: GCO3, 72 h; procedure, shortened: as §1
Plasmodium falciparum [10] = assay: Antimalarial activity against chloroquine-resistant Plasmodium falciparum FCB after 72 hrs by SYBR green assay; assay type: functional, organism-based; procedure, shortened: as §1
Plasmodium falciparum [11] = assay: Selectivity for chloroquine-resistant Plasmodium falciparum FCB over chloroquine-sensitive Plasmodium falciparum GCO3 as IC50 ratio by SYBR green assay; assay type: functional
Plasmodium falciparum [12] = assay: Selectivity for chloroquine-resistant Plasmodium falciparum Indochina I over chloroquine-sensitive Plasmodium falciparum Haiti 135 as IC50 ratio by [3H]hypoxanthine uptake; assay type: functional
Plasmodium falciparum [13] = assay: Selectivity for chloroquine-resistant Plasmodium falciparum K1 over chloroquine-sensitive Plasmodium falciparum NF54 as IC50 ratio by [3H]hypoxanthine uptake; assay type: functional
Plasmodium falciparum [14] = assay: Antimalarial activity against chloroquine-sensitive Plasmodium falciparum NF54 by [3H]hypoxanthine uptake; assay type: functional, organism-based
Plasmodium falciparum [15] = assay: Antimalarial activity against chloroquine-resistant Plasmodium falciparum K1 by [3H]hypoxanthine uptake; assay type: functional, organism-based

Row | SMILES | IC50 (Plasmodium falciparum [1]) [µM] | Ka [2] | logKA [2] | Activity (Plasmodium falciparum [3]) | Activity (Plasmodium falciparum [4]) | Ratio IC50 (Plasmodium falciparum [5]) | IC50 [6] [µM] | IC50 (Plasmodium falciparum [7]) [µM] | IC50 [8] [µM] | IC50 (Plasmodium falciparum [9]) [µM] | IC50 (Plasmodium falciparum [10]) [µM] | Ratio IC50 (Plasmodium falciparum [11]) | Ratio IC50 (Plasmodium falciparum [12]) | Ratio IC50 (Plasmodium falciparum [13]) | IC50 (Plasmodium falciparum [14]) [µM] | IC50 (Plasmodium falciparum [15]) [µM]
1 | CCN(CC)CCCCSc1ccnc2cc(Cl)ccc12 | 7.39 | 8.22 ×10⁴ /M | 4.9 | 64 | 170 | 0.601 | 216 | 4.44 | 155 | 5.63 | 3.5 | 0.622 | – | – | – | –
2 | CCN(CC)CCCC(C)Nc1ccnc2cc(Cl)ccc12 (stereo unspecified) [CHLOROQUINE] | – | – | – | 3700 | 23000 | – | 35 | – | 16 | – | – | – | – | – | – | –
3 | CCN(CC)CCCCCCSc1ccnc2cc(Cl)ccc12 | 6.02 | – | – | – | – | 0.683 | – | 4.11 | – | 4.45 | 3.3 | 0.742 | – | – | – | –
4 | CCN(CC)CCNc1ccnc2cc(Cl)ccc12 | 0.013 | – | – | – | – | 2 | – | 0.026 | – | 0.013 | 0.03 | 2.3 | 0.714 | 2.33 | 0.021 | –
5 | CCN(CC)CCCOc1ccnc2cc(Cl)ccc12 | 5.1 | – | – | – | – | 0.549 | – | 2.8 | – | 2.34 | 2.33 | 0.996 | – | – | – | –
6 | CCN(CC)CCSc1ccnc2cc(Cl)ccc12 | 9.53 | – | – | – | – | 0.577 | – | 5.5 | – | 5.74 | 6.02 | 1.04 | – | – | – | –
7 | CCN(CC)CCCC(CCCN(CC)CC)Oc1ccnc2cc(Cl)ccc12 | 0.094 | 3.47 ×10⁴ /M | 4.5 | 5000 | 79000 | 4.35 | 199 | 0.409 | 687 | 0.074 | 0.352 | 4.75 | – | – | – | –
8 | CCN(CC)CCCCCCOc1ccnc2cc(Cl)ccc12 | 3.06 | – | – | – | – | 1.36 | – | 4.16 | – | 2.27 | 1.19 | 0.524 | – | – | – | –
9 | CCN(CC)CCCNc1ccnc2cc(Cl)ccc12 | – | – | – | – | – | 4.33 | – | 0.026 | – | 0.007 | 0.029 | 4.14 | 1.2 | 3.33 | 0.018 | 0.06
10 | CCNCCCNc1ccnc2cc(Cl)ccc12 | 0.007 | – | – | – | – | 16.4 | – | 0.115 | – | 0.02 | 0.085 | 4.25 | – | 24.3 | 0.015 | 0.365
11 | CCNCCCCNc1ccnc2cc(Cl)ccc12 | 0.018 | – | – | – | – | 36.1 | – | 0.649 | – | 0.026 | 0.854 | 32.8 | – | – | – | –
12 | CCN(CC)CCOc1ccnc2cc(Cl)ccc12 | 5.8 | – | – | – | – | 0.788 | – | 4.57 | – | 5.29 | 5.08 | 0.96 | – | – | – | –
13 | CCN(CC)CCCCCOc1ccnc2cc(Cl)ccc12 | 1.87 | – | – | – | – | 0.54 | – | 1.01 | – | 1.49 | 0.93 | 0.624 | – | – | – | –
14 | CCNCCNc1ccnc2cc(Cl)ccc12 | 0.012 | – | – | – | – | 6.75 | – | 0.081 | – | 0.012 | 0.089 | 7.42 | – | 1.25 | 0.021 | 0.133
15 | CCN(CC)CCCCCSc1ccnc2cc(Cl)ccc12 | 2.33 | – | – | – | – | 0.464 | – | 1.08 | – | 1.61 | 0.814 | 0.506 | – | – | – | –
16 | CCN(CC)CCCCCNc1ccnc2cc(Cl)ccc12 | 0.029 | – | – | – | – | 12.3 | – | 0.357 | – | 0.066 | 0.509 | 7.17 | 9.67 | – | – | –
17 | CCN(CC)CCCSc1ccnc2cc(Cl)ccc12 | 5.6 | – | – | – | – | 0.475 | – | 2.66 | – | 3.46 | 1.61 | 0.465 | – | – | – | –
18 | CCN(CC)CCCCC(CCCCN(CC)CC)Oc1ccnc2cc(Cl)ccc12 | 0.073 | – | – | – | – | 4.31 | – | 0.316 | – | 0.045 | 0.604 | 13.4 | – | – | – | –
19 | CCNCCCCCCNc1ccnc2cc(Cl)ccc12 | 0.019 | – | – | – | – | 31.3 | – | 0.982 | – | 0.052 | 0.987 | 10 | – | – | – | –
20 | CCN(CC)CCCCOc1ccnc2cc(Cl)ccc12 | 2.92 | 8.82 ×10⁴ /M | 5 | 67 | 190 | 0.404 | > 1000 | 1.18 | > 1000 | 1.66 | 1.1 | 0.663 | – | – | – | –
21 | CCN(CC)CCCCCCNc1ccnc2cc(Cl)ccc12 | 0.097 | – | – | – | – | 0.876 | – | 0.085 | – | 0.016 | 0.102 | 6.38 | 11.2 | – | – | –
22 | CCN(CC)CC(CN(CC)CC)Oc1ccnc2cc(Cl)ccc12 | 1.49 | – | – | – | – | 0.866 | – | 1.29 | – | 2.25 | 3.83 | 1.7 | – | – | – | –
23 | CCN(CC)CCCCNc1ccnc2cc(Cl)ccc12 | 0.012 | 1.65 ×10⁵ /M | 5.2 | 3700 | 23000 | 16.6 | 24 | 0.199 | 12 | 0.049 | 0.181 | 3.69 | 10.2 | – | – | –
24 | CCNCCCCCNc1ccnc2cc(Cl)ccc12 | 0.021 | – | – | – | – | 37.4 | – | 0.786 | – | 0.062 | 1.27 | 20.5 | – | – | – | –
